From ChEMBL document CHEMBL1800041, “Bioactive terpenes from Spongia officinalis” (J Nat Prod, 2011)
Active and inactive are the calls of the source. The calls are words filed in the database; no cut-off is given here.

What was measured:
Assay type in all cases: functional, organism-based
[1] = tested on: Escherichia coli; assay: Antibacterial activity against Escherichia coli by broth macrodilution method
Method in brief: (§1)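 Broth macrodilution as in the antifungal test (NCCLS M27-P guideline). The medium was changed to Luria-Bertani (10 g/L Bactotryptone, 5 g/L Bactoyeast, 10 g/L NaCl, pH 7.5), and incubation was at 37 °C for 24 h.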

[2] = tested on: Staphylococcus aureus; assay: Antibacterial activity against Staphylococcus aureus by broth macrodilution method; method in brief: as §1
[3] = tested on: Candida albicans; assay: Antifungal activity against Candida albicans by broth macrodilution method
Method in brief: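 Broth macrodilution following NCCLS document M27-P guidelines for antifungal susceptibility testing of yeast.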

[4] = tested on: Staphylococcus aureus; assay: Antibacterial activity against Staphylococcus aureus at 100 ug/mL by broth macrodilution method

| SMILES | Activity [1] | Activity [2] | Activity [3] | Activity [4] |
| --- | --- | --- | --- | --- |
| C[C@H](CCCc1ccoc1)CC(=O)C[C@@H](C)CCCc1ccoc1 | inactive | inactive | inactive |  |
| COC(=O)/C(C)=C/CC/C(=C/CC/C(C)=C/CC/C(C)=C/CCc1ccoc1)C(=O)O | inactive |  | inactive | Active |
| C/C(=C\CCc1ccoc1)CC(=O)C[C@@H](C)CCCc1ccoc1 | inactive | inactive | inactive |  |
| C/C(=C\CCc1ccoc1)CC/C=C(\C)CCCc1ccoc1 | inactive | inactive | inactive |  |
| C/C(=C\CCc1ccoc1)C[C@H](O)C[C@@H](C)CCCc1ccoc1 | inactive | inactive | inactive |  |
| COC(=O)/C(=C\CC/C(C)=C/CC/C(C)=C/CCc1ccoc1)CC/C=C(\C)C(=O)O | inactive | inactive | inactive |  |
| C/C(=C\CCc1ccoc1)CC/C=C(\C)CCCC1=CC(=O)OC1 | inactive | inactive | inactive |  |
